Experimental data from ChEMBL document CHEMBL4130635, “2,4-Diaminoquinazolines as Dual Toll-like Receptor (TLR) 7/8 Modulators for the Treatment of Hepatitis B Virus” (J Med Chem, 2018).
Activity calls are given as the source filed them. The calls are words filed in the database; no cut-off is given here.

Legend:
Cytochrome P450 2D6 = Cytochrome P450 2D6 (Homo sapiens, UniProt P10635); assay: Inhibition of CYP2D6 (unknown origin); format: ADME
[1] = Solubility of the compound in FeSSIF; format: physicochemical
[2] = Protein binding in mouse plasma fraction at 5 uM after 4.5 hrs LC-MS/MS-based rapid equilibrium dialysis method; format: ADME, cell-free; conditions: read-out: PPB (converted)
[3] = Hepatic extraction ratio in Sprague-Dawley rat hepatocytes; format: ADME, cell-based, Hepatocyte; conditions: in vivo, in the assay text read “in Sprague-Dawley rat” for “in Sprague-Dawley rat hepatocytes”, read-out: ERH
How it was run: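 Male Sprague-Dawley rats given 10 mg/kg po as a solution; compound measured in portal vein and systemic circulation to derive the hepatic extraction ratio.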

[4] = Cmax in C57BL/6J mouse liver at 1 mg/kg, po by LC-MS analysis; format: ADME, organism-based; parameters: dose 1 mg/kg, route oral
How it was run: (§1)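 Healthy C57BL/6 mice, groups of 15, given a single oral dose (0.3, 1, 3, 10 or 30 mg/kg) in 20% HP-β-CD. Blood drawn at 0.5 h. Three mice per group sacrificed at 0.5, 1, 2, 4 or 7 h, and compound in plasma and liver measured by LC−MS. Values rounded to whole numbers.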

[5] = Cmax in C57BL/6J mouse liver at 10 mg/kg, po by LC-MS analysis; format: ADME, organism-based; parameters: dose 10 mg/kg, route oral; how it was run: as §1
[6] = Cmax in C57BL/6J mouse liver at 30 mg/kg, po by LC-MS analysis; format: ADME, organism-based; parameters: dose 30 mg/kg, route oral; how it was run: as §1
[7] = AUC (0 to last) in C57BL/6J mouse liver at 0.3 mg/kg, po by LC-MS analysis; format: ADME, organism-based; conditions: in vivo
How it was run: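 Healthy C57BL/6 mice were dosed once by mouth at 0.3, 1, 3, 10 or 30 mg/kg in 20% HP-β-CD, in groups of 15 per dose. Three mice per group were sacrificed at 0.5, 1, 2, 4 or 7 h, and plasma and liver compound levels were measured by LC–MS. Values were rounded to whole numbers.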

Plasma [8] = assay: Induction of IFNalpha levels in C57BL/6J mouse plasma at 30 mg/kg, po by ELISA; format: functional
Liver [9] = assay: Upregulation of IP-10 mRNA expression levels in C57BL/6J mouse liver at 30 mg/kg, po by RT-qPCR analysis (reference value: 1); format: functional
Liver [10] = assay: Effect on cytokine profile in C57BL/6J mouse liver assessed as IL-12p70 levels at 3 mg/kg, po by multiplex assay (reference value: 5 pg/g); format: functional, organism-based
How it was run: (§2)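 Single oral gavage in 20% HP-β-CD to healthy C57BL/6 mice, groups of 15 at 0.3, 1, 3, 10 or 30 mg/kg. Three mice per group sacrificed at 0.5, 1, 2, 4 or 7 h. Plasma and liver cytokines by multiplex, maximum level reported, rounded to nearest multiple of 5.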

Plasma [11] = assay: Effect on cytokine profile in C57BL/6J mouse plasma assessed as IFNgamma levels at 1 mg/kg, po by multiplex assay; format: functional, organism-based; how it was run: as §2
Plasma [12] = assay: Effect on cytokine profile in C57BL/6J mouse plasma assessed as IFNgamma levels at 3 mg/kg, po by multiplex assay; format: functional, organism-based; how it was run: as §2
Liver [13] = assay: Effect on cytokine profile in C57BL/6J mouse liver assessed as IFNgamma levels at 3 mg/kg, po by multiplex assay; format: functional; how it was run: as §2
Plasma [14] = assay: Proinflammatory activity in C57BL/6J mouse plasma assessed as IL-1beta levels at 1 mg/kg, po by multiplex assay (reference value: 60 pg/ml); format: functional, organism-based
Liver [15] = assay: Proinflammatory activity in C57BL/6J mouse liver assessed as IL-1beta levels at 0.3 mg/kg, po by multiplex assay; format: functional
Plasma [16] = assay: Proinflammatory activity in C57BL/6J mouse plasma assessed as CXCL-1 levels at 1 mg/kg, po by multiplex assay (reference value: 230 pg/ml); format: functional
Plasma [17] = assay: Proinflammatory activity in C57BL/6J mouse plasma assessed as IL-6 levels at 30 mg/kg, po by multiplex assay (reference value: 505 pg/ml); format: functional
Liver [18] = assay: Proinflammatory activity in C57BL/6J mouse liver assessed as TNFalpha levels at 1 mg/kg, po by multiplex assay (reference value: 15 pg/g); format: functional, organism-based
Liver [19] = assay: Proinflammatory activity in C57BL/6J mouse liver assessed as TNFalpha levels at 3 mg/kg, po by multiplex assay (reference value: 15 pg/g); format: functional
[20] = AUC (0 to last) in cynomolgus monkey plasma at 1 mg/kg, po by LC-MS analysis; format: ADME, organism-based, Macaca fascicularis; parameters: dose 1 mg/kg, time 0 - last, route oral
How it was run: (§3)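 Healthy cynomolgus monkeys received single oral doses of 1, 3, 9 and 30 mg/kg, with a 2-week wash-out between doses. Systemic compound concentrations were measured by LC–MS at 0.25, 0.5, 1, 2, 4, 8 and 24 h postdose.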

[21] = AUC (0 to last) in cynomolgus monkey plasma at 9 mg/kg, po by LC-MS analysis; format: ADME, organism-based, Macaca fascicularis; parameters: dose 9 mg/kg, route oral, time 0 - last; how it was run: as §3
Cynomolgus monkey [22] = assay: Plasma concentration in cynomolgus monkey at 30 mg/kg, po by LC-MS analysis; format: ADME, organism-based, Macaca fascicularis; conditions: in vivo
Cynomolgus monkey [23] = assay: Induction of IFNalpha levels in cynomolgus monkey plasma at 3 mg/kg, po after 24 hrs by ELISA; format: functional, Macaca fascicularis
How it was run: (§4)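 Healthy cynomolgus monkeys given single oral doses of 1, 3, 9 and 30 mg/kg, with a 2-week wash-out planned between doses. Systemic cytokine levels in plasma were sampled at 0.5, 1, 2, 4, 9 and 24 h postdose.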

Cynomolgus monkey [24] = assay: Proinflammatory activity in cynomolgus monkey plasma assessed as IL-6 levels at 1 mg/kg, po after 24 hrs by Luminex assay (reference value: 80 pg/ml); format: functional, Macaca fascicularis
Cynomolgus monkey [25] = assay: Induction of G-CSF in cynomolgus monkey plasma at 3 mg/kg, po after 24 hrs by Luminex assay (reference value: 85 pg/ml); format: functional, organism-based; conditions: Macaca fascicularis; how it was run: as §4
Cynomolgus monkey [26] = assay: Induction of ISG response in cynomolgus monkey plasma assessed as upregulation of Mx1 mRNA expression at 3 mg/kg, po after 24 hrs by Fluidigm RT-qPCR analysis (reference value: 1); format: functional, Macaca fascicularis
How it was run: (§5)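 Cynomolgus monkeys, single oral doses of 1, 3, 9 and 30 mg/kg with a planned 2-week wash-out between doses. Systemic ISG (ISG15, Mx1, OAS1) mRNA was measured by Fluidigm RT-qPCR at 1, 2, 4, 8 and 24 h postdose.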

Cynomolgus monkey [27] = assay: Induction of ISG response in cynomolgus monkey plasma assessed as upregulation of Oas1b mRNA expression at 9 mg/kg, po after 24 hrs by Fluidigm RT-qPCR analysis (reference value: 1); format: functional, Macaca fascicularis; how it was run: as §5
[28] = biological target: T1, TLR7 and TLR8 (Homo sapiens) (UniProt Q9NYK1+Q9NR97); assay: Agonist activity at TLR7/8 in human PBMCs co-cultured with primary human hepatocytes infected with HBV genotype C for 12 days assessed as increase in MIP-1alpha levels up to 5 uM measured after 42 days
T1 sequence (Q9NR97 whole entry, looked up): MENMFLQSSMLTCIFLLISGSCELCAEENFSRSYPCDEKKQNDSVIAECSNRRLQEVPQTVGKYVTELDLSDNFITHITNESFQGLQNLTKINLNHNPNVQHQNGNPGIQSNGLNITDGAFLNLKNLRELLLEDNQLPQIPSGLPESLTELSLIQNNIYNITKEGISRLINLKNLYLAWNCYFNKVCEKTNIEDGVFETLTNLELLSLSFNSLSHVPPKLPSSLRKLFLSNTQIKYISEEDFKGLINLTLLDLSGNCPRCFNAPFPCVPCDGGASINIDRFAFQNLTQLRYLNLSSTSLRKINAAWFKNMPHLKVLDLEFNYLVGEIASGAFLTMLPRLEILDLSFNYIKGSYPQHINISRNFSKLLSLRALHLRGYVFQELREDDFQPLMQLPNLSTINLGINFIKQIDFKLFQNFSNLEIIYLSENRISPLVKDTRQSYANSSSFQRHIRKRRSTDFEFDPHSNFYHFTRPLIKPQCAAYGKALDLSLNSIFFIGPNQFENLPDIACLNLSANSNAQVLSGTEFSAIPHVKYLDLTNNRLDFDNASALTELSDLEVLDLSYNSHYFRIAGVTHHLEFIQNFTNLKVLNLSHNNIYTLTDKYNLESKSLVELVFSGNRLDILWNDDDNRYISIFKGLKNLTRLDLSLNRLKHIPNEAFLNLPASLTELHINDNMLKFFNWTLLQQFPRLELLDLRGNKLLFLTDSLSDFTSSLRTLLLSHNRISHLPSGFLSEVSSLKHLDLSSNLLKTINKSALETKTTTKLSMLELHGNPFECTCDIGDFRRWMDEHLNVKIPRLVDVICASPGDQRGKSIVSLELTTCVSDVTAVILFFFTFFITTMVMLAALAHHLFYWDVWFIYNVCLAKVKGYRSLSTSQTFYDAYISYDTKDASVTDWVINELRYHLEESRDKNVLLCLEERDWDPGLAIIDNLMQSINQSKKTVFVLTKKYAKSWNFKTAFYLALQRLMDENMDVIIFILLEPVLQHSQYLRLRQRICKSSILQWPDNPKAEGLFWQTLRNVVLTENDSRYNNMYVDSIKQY
T1 sequence (Q9NYK1 whole entry, looked up): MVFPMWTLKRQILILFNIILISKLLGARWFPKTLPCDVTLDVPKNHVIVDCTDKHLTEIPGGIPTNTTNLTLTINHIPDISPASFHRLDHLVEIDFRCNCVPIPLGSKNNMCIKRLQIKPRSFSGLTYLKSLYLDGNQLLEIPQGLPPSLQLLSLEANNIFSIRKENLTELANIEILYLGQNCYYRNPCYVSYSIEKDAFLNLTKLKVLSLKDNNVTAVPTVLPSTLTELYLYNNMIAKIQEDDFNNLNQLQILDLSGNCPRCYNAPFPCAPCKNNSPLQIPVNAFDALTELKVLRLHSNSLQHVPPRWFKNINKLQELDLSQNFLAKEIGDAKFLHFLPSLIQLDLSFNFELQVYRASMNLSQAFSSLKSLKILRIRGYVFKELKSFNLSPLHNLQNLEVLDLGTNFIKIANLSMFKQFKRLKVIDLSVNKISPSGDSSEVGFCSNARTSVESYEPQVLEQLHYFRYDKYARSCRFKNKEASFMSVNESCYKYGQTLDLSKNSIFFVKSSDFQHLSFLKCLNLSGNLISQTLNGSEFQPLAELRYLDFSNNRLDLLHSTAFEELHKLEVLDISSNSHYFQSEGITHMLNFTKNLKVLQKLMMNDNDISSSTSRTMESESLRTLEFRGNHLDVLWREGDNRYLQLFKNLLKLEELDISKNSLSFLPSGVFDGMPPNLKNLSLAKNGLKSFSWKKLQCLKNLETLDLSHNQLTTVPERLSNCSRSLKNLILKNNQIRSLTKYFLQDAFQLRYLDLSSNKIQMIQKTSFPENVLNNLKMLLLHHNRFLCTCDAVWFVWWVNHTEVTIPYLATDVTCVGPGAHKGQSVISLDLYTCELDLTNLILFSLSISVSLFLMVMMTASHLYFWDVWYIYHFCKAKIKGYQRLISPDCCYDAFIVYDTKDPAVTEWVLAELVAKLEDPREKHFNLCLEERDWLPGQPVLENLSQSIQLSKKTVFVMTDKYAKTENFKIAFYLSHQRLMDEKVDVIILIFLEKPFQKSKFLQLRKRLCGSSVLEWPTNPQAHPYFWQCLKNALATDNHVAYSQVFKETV

[29] = biological target: T1, TLR7 and TLR8 (Homo sapiens); assay: Agonist activity at TLR7/8 in human PBMCs co-cultured with primary human hepatocytes infected with HBV genotype C for 12 days assessed as increase in fractalkine sCD40L levels up to 5 uM measured after 42 days
Hepatocyte = assay: Toxicity in human primary hepatocytes infected with HBV genotype C for 12 days followed by exposure to conditioned supernatant from at 5 uM compound treated PBMCs assessed as increase in AST level measured after 42 days relative to untreated control; format: cell-based; conditions: 1008 h

Cytochrome P450 2D6, sequence (P10635 whole entry): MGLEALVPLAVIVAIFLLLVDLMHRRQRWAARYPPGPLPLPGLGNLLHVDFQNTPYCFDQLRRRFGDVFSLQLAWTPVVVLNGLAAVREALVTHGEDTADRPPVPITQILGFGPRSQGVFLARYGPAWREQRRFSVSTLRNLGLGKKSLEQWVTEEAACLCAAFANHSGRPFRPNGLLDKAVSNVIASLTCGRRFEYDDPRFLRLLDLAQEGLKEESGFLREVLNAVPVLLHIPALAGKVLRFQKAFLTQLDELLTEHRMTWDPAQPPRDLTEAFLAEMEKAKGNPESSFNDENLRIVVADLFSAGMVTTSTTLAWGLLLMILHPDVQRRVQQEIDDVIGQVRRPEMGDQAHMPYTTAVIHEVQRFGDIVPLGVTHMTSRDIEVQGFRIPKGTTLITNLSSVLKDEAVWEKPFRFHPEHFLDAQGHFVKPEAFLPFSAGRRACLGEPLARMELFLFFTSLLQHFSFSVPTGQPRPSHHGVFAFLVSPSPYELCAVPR

**Q.** Which IC50 (Cytochrome P450 2D6) does the source give for `CCC[C@@H](CCO)Nc1nc(N)nc2c(F)cccc12` here?
**A.** Its IC50 is 5.7 µM.

**Q.** And the solubility [1]?
**A.** The solubility was greater than 4000 µg/mL.

**Q.** What about the fraction unbound at 4.5 h, 5 µM [2] of the same compound?
**A.** The fraction unbound at 4.5 h, 5 µM was 0.4.

**Q.** And the hepatic extraction ratio [3]?
**A.** The hepatic extraction ratio was 0.74.

**Q.** And the Cmax [4]?
**A.** Its Cmax is 188 ng/g.

**Q.** And the Cmax [5]?
**A.** Its Cmax is 1420 ng/g.

**Q.** And the Cmax [6]?
**A.** Its Cmax is 7610 ng/g.

**Q.** What about the AUClast [7] of the same compound?
**A.** Its AUClast is 25 ng·h/g.

**Q.** And the Activity (Plasma [8])?
**A.** The Activity was 1930 pg/mL.

**Q.** What about the “fold change (FC)” value (Liver [9]) of the same compound?
**A.** The value was 1180.

**Q.** What about the Activity (Liver [10]) of the same compound?
**A.** Its Activity is “Below limit of detection”.

**Q.** And the Activity (Plasma [11])?
**A.** Its Activity is “Below limit of detection”.

**Q.** What about the Activity (Plasma [12]) of the same compound?
**A.** The Activity was “Below limit of detection”.

**Q.** What about the Activity (Liver [13]) of the same compound?
**A.** Its Activity is 150 pg/g.

**Q.** What about the Activity (Plasma [14]) of the same compound?
**A.** The Activity was “Below limit of detection”.

**Q.** And the Activity (Liver [15])?
**A.** Its Activity is 9765 pg/g.

**Q.** What about the Activity (Plasma [16]) of the same compound?
**A.** The Activity was 2155 pg/mL.

**Q.** And the Activity (Plasma [17])?
**A.** The Activity was greater than 10000 pg/mL.

**Q.** What about the Activity (Liver [18]) of the same compound?
**A.** The Activity was “Below limit of detection”.

**Q.** What about the Activity (Liver [19]) of the same compound?
**A.** Its Activity is 2865 pg/g.

**Q.** What about the AUC(0-t) [20] of the same compound?
**A.** Its AUC(0-t) is 75 ng·h/mL.

**Q.** And the AUC(0-t) [21]?
**A.** The AUC(0-t) was 4050 ng·h/mL.

**Q.** What about the Cp (Cynomolgus monkey [22]) of the same compound?
**A.** The Cp was 160 ng/mL.

**Q.** What about the Activity (Cynomolgus monkey [23]) of the same compound?
**A.** Its Activity is greater than 51200 pg/mL.

**Q.** What about the Activity (Cynomolgus monkey [24]) of the same compound?
**A.** Its Activity is 75 pg/mL.

**Q.** What about the Activity (Cynomolgus monkey [25]) of the same compound?
**A.** Its Activity is “Below limit of detection”.

**Q.** And the “fold change (FC)” value (Cynomolgus monkey [26])?
**A.** The value was 50.

**Q.** What about the “fold change (FC)” value (Cynomolgus monkey [27]) of the same compound?
**A.** Its value is 260.

**Q.** What about the Activity [28] of the same compound?
**A.** Its Activity is “Active”.

**Q.** What about the Activity [29] of the same compound?
**A.** The Activity was “Active”.

**Q.** And the “fold change (FC)” value (Hepatocyte)?
**A.** The value was 2.6.
